# High-throughput results: PubChem BioAssay, Johns Hopkins Ion Channel Center
# These entries were drawn from the full list.
# KCNQ1 pot = potentiators or activators of human KCNQ1 potassium channel; P51787; CHO-K1 KCNQ1, thallium flux FluxOR fluorescence; stronger effect = higher value; B-score at 10 µM; 0.35% of 310,000 active;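 active means fluorescence ratio B-score, a plate-corrected score, at least three library SD, with initial intensity B-score within 5 SD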
# Target sequence (P51787 whole entry, looked up): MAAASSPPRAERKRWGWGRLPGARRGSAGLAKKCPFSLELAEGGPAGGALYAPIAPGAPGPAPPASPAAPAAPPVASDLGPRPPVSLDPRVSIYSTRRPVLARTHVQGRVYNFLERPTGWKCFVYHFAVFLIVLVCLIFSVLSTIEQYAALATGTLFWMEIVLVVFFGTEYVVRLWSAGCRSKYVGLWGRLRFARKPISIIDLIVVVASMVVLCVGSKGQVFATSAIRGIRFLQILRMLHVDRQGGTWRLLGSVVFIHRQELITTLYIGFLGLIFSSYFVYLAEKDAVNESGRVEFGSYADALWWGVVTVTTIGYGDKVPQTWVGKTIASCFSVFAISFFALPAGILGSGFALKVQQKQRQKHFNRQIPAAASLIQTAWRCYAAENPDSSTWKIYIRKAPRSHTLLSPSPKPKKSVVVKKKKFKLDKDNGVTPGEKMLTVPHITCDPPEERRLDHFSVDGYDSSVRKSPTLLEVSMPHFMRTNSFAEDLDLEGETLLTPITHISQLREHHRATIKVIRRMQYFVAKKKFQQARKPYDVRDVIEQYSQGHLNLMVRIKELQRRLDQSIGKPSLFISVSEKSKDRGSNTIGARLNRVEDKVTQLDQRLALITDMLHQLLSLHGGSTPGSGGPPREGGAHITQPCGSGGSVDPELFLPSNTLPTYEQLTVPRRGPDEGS
#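 Doses: Single concentration per compound, DMSO matched to controls | Test system: KCNQ1-transfected CHO-K1 cells | Timing: 90 min dye loading and 20 min compound exposure, both at room temperature | Measured by: Kinetic FluxOR thallium fluorescence, 10-s 1-Hz baseline, 110-s post-stimulus read | Medium: Assay buffer with matched DMSO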
# KCNK9 block = blocks the human KCNK9 two-pore domain potassium channel; Q9NPC2; HEK293 KCNK9, FluxOR thallium flux fluorescence; stronger effect = lower value; B-score at 10 µM; 1.2% of 310,000 active; AID 488922;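 active means ratio B-score over 3 SD below the library mean, with starting fluorescence within 5 SD of its mean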;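 further: negative B-score means less thallium flux so channel inhibition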
# KCNQ1 block = human KCNQ1 channel inhibition; 1.3% of 310,000 active; P51787; CHO-K1 KCNQ1, FluxOR thallium flux fluorescence; stronger effect = higher value; B-score at 10 µM;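 active means compounds whose thallium flux B-score, printed positive for inhibition, exceeds three library SD while starting fluorescence stays within three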;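 further: channel opened by potassium depolarization with thallium stimulus after 20 min compound exposure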
# Kir21 block = inhibitors of mouse Kir2.1 inward-rectifier potassium channel | HEK293-Kir2.1, FluxOR thallium flux fluorescence; stronger effect = lower value | 0.85% of 310,000 active | B-score at 10 µM;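 active means fluorescence ratio B-score at or below minus 3 SD of library scores, with starting-brightness B-score within 2 SD, cut at about -4.2 in these data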;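 further: channel flux triggered by added potassium and thallium sulfate stimulus; B-score of peak minus minimum fluorescence over baseline after thallium stimulus; more negative B-score means stronger Kir2.1 block with less thallium influx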
# KCNK3 block = human KCNK3 channel inhibition, primary screen | O14649 | CHO-KCNK3 thallium flux, FluxOR fluorescence; stronger effect = lower value | B-score at 10 µM | 0.84% of 340,000 active | AID 602410;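 active means B-score under library mean minus 4 SD, starting fluorescence ratio at most library mean plus 5 SD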;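 further: more negative B-score means stronger inhibition of thallium flux through KCNK3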
# hERG protect = hERG (human) protection from proarrhythmic block; Q12809; CHO-hERG, FluxOR thallium flux, dofetilide IC70 present; activation (rescue from dofetilide block), less the hit threshold, % at 10 µM; 0.51% of 310,000 active; AID 1511;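 active means activation above the mean of controls blocked by dofetilide plus 5 SD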;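 further: thallium influx through hERG after potassium depolarization seen as dye fluorescence rise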
# KCNK9 inh conf = confirmation of human KCNK9 potassium channel inhibitors | shares compounds with KCNK9 block | HEK293 KCNK9 cells, FluxOR thallium flux fluorescence | inhibition, % at 10 µM | 43% of 4,900 active;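 active means thallium signal inhibited by more than 5 SD of the compound-free buffer control wells, on both duplicate plates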
# Kir21 sel = mouse Kir2.1 off-target activity of KCNK9 modulators; inhibition, % at 10 µM; shares compounds with KCNK9 block; 4% of 4,900 active; Kir2.1 cells, FluxOR thallium flux fluorescence;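 active means thallium signal drop more than 5 SD beyond the mean of the no-compound control wells, seen in both duplicate plates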;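 further: signal is fluorescence rise after thallium addition divided by baseline fluorescence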
# KCNK9 uninduced = non-induced cell nonspecific activity of KCNK9 modulators; inhibition, % at 10 µM; 40% of 4,900 active; non-induced KCNK9-HEK293, FluxOR thallium flux; shares compounds with KCNK9 block;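 active means thallium signal drop beyond 5 SD of the untreated control mean, on both duplicate plates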
# Calls only; - = inactive; . = no result shown.
SMILES,KCNQ1 pot,KCNK9 block,KCNQ1 block,Kir21 block,KCNK3 block,hERG protect,KCNK9 inh conf,Kir21 sel,KCNK9 uninduced
COc1ccccc1C(=O)OCC(=O)NC1CCCC1,-,-,-,-,-,-,.,.,.
CC12CCC(=O)C=C1CCC1C2C(O)CC2(C)C(c3csc(N)n3)CCC12 (stereo not drawn),.,.,.,.,-,.,.,.,.
O=c1[nH]c(CN2CCN(c3ccccn3)CC2)nc2c(Br)cc(Br)cc12,-,-,-,-,-,-,.,.,.
COc1ccc(NC(=O)CSc2nnc(C3CCCCC3)n2-c2ccccc2)cc1,-,-,-,-,-,-,-,-,-
Cc1ccc(NC(=O)C(C)N2C(=O)c3ccccc3C2=O)c(C)c1 (stereo not drawn),-,-,-,-,-,-,.,.,.
CCN(CC)S(=O)(=O)c1ccc(OC)c(NC(=O)c2cc([N+](=O)[O-])ccc2Cl)c1,-,-,-,-,-,-,.,.,.
O=C(COc1ccc(Br)cc1)NCCN1CCCC1,-,-,-,-,-,-,.,.,.
CCOC(=O)Cn1cnc2scc(-c3ccc(C)cc3)c2c1=O,-,-,-,-,-,-,-,-,-
COc1ccc(CN2CCN(Cc3ccccc3C(F)(F)F)CC2)c(OC)c1,-,-,-,-,-,-,-,-,-
